Screening results deposited in PubChem BioAssay by several laboratories.
Most compounds without a hit are left out; they make up all but 3.1% or so of the library.
rCAG binder: molecules binding r(CAG) RNA repeats; r(CAG) RNA repeat, TO-PRO-1 dye displacement fluorescence; inhibition, % at 3 µM; 370,000 tested, 1.3% active;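 active = inhibition above the plate cutoff, the mean of all test compounds on that plate plus 3 SD, cut at about 35% in these data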;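 also: 0% = DMSO alone and 100% = 100 µM mitoxantrone as full dye displacement; higher means more dye released from RNA so lower well fluorescence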
ATG4B inhibitor: inhibitors of human ATG4B cysteine protease. Q9Y4P1. ATG4B cleavage of LC3-PLA2, NBD-HPC fluorescence, 1 h. inhibition, % at 8.33 µM. 340,000 tested, 0.51% active; in the data active = inhibition above about 40%
MBD2 inh: MBD2-methylated oligo binding inhibition; Q9UBB5; AID 686964; TR-FRET, MBD2 binding to methylated oligonucleotide; inhibition, % at 4.4 µM; 370,000 tested, 0.31% active; in the data active = inhibition above about 13%
LEDGF integ inh: blocks HIV-1 LEDGF/p75-dependent DNA integration; TR-FRET IN-LEDGF/p75 DNA integration, Eu/Cy5; inhibition, % at 3.7 µM; 370,000 tested, 0.64% active; AID 743269;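 active = inhibition above the screen-wide mean plus 3 SD, cut at about 13% in these data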;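 also: signal is the Cy5 over europium emission ratio at 671 and 618 nm; 0% = plate median of compound wells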
CSN inh: inhibitors of human CSN-mediated cullin deneddylation; Q92905; Purified CSN, SCF-Nedd8-OG deneddylation, fluorescence polarization; inhibition, % at 12.5 µM; 360,000 tested, 0.38% active;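 active = pattern-corrected inhibition above about 35%, with an unprinted fluorescence ratio check between 0.5 and 1.5, limit read from the data, passing the limit was not always enough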;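 also: 0% = enzyme with substrate and 100% = substrate without enzyme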
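Assay system: Purified human Csn5 enzyme expressed in HEK293T cells | Amount: Enzyme 0.24 nM | Measured by: Fluorescence polarization readout | Medium: Tris/NaCl/DTT buffer, pH 7.5 | Compound dosing: One concentration, 12.5 µM, 0.25% DMSO | Times: 90 min incubation of compound, enzyme and substrate at room temperature | Control set: no-enzyme wells high, enzyme-with-substrate wells low | Read-out: % inhibition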
UHRF1 binding: human UHRF1 methylated DNA binding inhibitors; inhibition, % at 4.4 µM; 370,000 tested, 0.75% active; UHRF1 binding to methylated oligo, TR-FRET; AID 687016; Q96T88; in the data active = inhibition above about 21%;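 also: UHRF1 SRA domain binding a hemimethylated CpG hairpin DNA probe; 0% = median of test compound wells and 100% = reference inhibitor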
Target sequence (Q96T88 whole entry, looked up, the tested form may be a part): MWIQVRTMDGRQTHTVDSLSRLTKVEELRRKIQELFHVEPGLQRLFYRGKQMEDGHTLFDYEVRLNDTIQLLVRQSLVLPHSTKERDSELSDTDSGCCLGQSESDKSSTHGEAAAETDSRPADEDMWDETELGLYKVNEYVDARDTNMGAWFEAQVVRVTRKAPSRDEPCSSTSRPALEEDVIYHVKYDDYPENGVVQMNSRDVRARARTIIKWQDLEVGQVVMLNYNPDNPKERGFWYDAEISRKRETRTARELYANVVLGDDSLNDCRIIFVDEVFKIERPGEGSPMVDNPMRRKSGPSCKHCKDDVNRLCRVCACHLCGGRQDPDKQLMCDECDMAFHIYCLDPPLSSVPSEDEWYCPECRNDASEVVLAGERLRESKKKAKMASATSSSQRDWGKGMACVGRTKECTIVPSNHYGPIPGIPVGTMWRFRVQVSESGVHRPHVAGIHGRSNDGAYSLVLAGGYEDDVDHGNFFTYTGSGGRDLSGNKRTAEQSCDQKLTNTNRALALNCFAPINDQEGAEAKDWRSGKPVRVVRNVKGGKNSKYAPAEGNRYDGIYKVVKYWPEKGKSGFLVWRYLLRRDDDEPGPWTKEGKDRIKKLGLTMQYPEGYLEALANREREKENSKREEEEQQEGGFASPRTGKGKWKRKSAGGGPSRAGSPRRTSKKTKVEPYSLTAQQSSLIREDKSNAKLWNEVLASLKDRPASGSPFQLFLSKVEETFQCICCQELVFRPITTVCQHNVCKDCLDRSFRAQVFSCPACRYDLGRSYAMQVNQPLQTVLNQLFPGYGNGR
rCAG bind conf: r(CAG) RNA repeat binding, confirmation. 4,300 tested, 70% active. TO-PRO-1 dye displacement fluorescence. shares compounds with rCAG binder. inhibition, % at 3 µM;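 active = inhibition above a per-plate cutoff, the mean inhibition of sample wells plus 3 SD, cut at about 35% in these data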;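 also: loss of TO-PRO-1 fluorescence as compound displaces dye from 1x1 AA loop RNA; 0% = DMSO only wells and 100% = 100 µM mitoxantrone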
dCAG dye counter: disrupts DNA CAG TO-PRO-1 complex, flagging rCAG hits. 4,300 tested, 94% active. shares compounds with rCAG binder. d(CAG) DNA oligo TO-PRO-1 dye displacement, fluorescence. inhibition, % at 3 µM;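 active = inhibition above its plate's cutoff, the mean test-well inhibition plus 3 SD, cut at about 4.8% in these data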;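 also: 0% = DNA dye mix with DMSO and 100% = 100 µM mitoxantrone; hits displace the dye from DNA and so lower well fluorescence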
dCAG dye DR: disrupts DNA CAG TO-PRO-1 complex in dose response; shares compounds with rCAG binder; DNA CAG/GTC duplex TO-PRO-1 dye displacement fluorescence; IC50, µM; 250 tested, 20% active; in the data active = IC50 below about 10 µM
Numbers without * were called inactive; x = no result given.

SMILES	rCAG binder	ATG4B inhibitor	MBD2 inh	LEDGF integ inh	CSN inh	UHRF1 binding	rCAG bind conf	dCAG dye counter	others
CCCC[C@H]1C2CC(OC(=O)Nc3cccc(Br)c3)C(C2)[C@H]2CCCCN21 (stereo partly specified)	5	x	-1	5	x	-1	x	x
O=C(Nc1cccc(C(F)(F)F)c1)Nc1nnc([C@H]2C[C@H](O)[C@@H](CO)O2)s1	19	x	1	7	-1	-2	x	x
Cc1ccc(NC(=O)c2cccc(Oc3ccc([N+](=O)[O-])cc3)c2)c(C(=O)O)c1	85*	21	-6	12	3	7	74*	38*
Cc1ccc(NC(=O)CN2C(=O)N/C(=C/c3ccc4c(c3)OCCO4)C2=O)cc1	10	-3	5	-5	2	3	x	x
COC(=O)c1cc(NC(=O)NC2CCCCN(Cc3cccc(Cl)c3)C2=O)cc(C(=O)OC)c1 (stereo unspecified)	8	x	0	-3	x	0	x	x
CCOc1ccc(/C=C/c2[nH]c(=O)[nH]c(=O)c2[N+](=O)[O-])cc1	39*	-1	-1	8	-3	20	16	7.0*
CC1CN(S(=O)(=O)c2ccc(NC(=O)c3cc(-c4ccccc4O)n[nH]3)cc2)CC(C)O1 (stereo unspecified)	37*	-16	-1	2	1	-2	28	14*
O=C1NN(c2ccccc2)C(=O)/C1=C/c1ccc(Sc2ccc(Cl)cc2)o1	31	-3	1	-4	9	5	x	x
O=C(Nn1c(O)c(C=C2N=c3ccccc3=N2)sc1=S)c1ccccc1Cl	63*	-3	-3	-1	-2	-7	33	11*
O=C(c1ccco1)N1N=C(c2cccs2)CC1c1cc([N+](=O)[O-])ccc1O (stereo unspecified)	54*	4	5	0	3	1	35*	13*
CCC(C)NS(=O)(=O)c1ccc2[nH]c(=O)oc2c1 (stereo unspecified)	1	x	-4	-1	x	-2	x	x
COc1ccc(-n2c(COc3ccc(C)cc3)nnc2SCC(=O)Nc2ccc(S(=O)(=O)Nc3cc(C)nc(C)n3)cc2)cc1	51*	x	1	-3	x	-2	44*	14*
N#C/C(=N\Nc1cccc(C(F)(F)F)c1)C(=O)c1ccsc1	76*	16	-1	5	2	-2	56*	18*
CC(C)c1ccc(/C=N/n2c(COc3ccccc3)n[nH]c2=S)cc1	36*	26	-2	-7	0	1	48*	11*
COc1cccc(N2CCN(C(=O)CSc3nc4ncccc4[nH]3)CC2)c1	3	x	1	-1	x	-1	x	x
O=C(C1CC1)n1ccc2ccc(-c3ccc4ccn(Cc5ccccc5)c4c3)cc21	10	x	5	-2	x	1	x	x
COc1ccc(S[C@]2(C(=O)N3CCN(c4ncccn4)CC3)CC(=O)N(C(=O)Nc3ccc(C)c(Cl)c3)[C@@H]2c2ccc(OC)cc2)cc1	13	x	-5	-1	x	-1	x	x
Nn1c(SCC(=O)NC2CCCCC2)nnc1-c1cc(-c2ccc(Cl)cc2)n[nH]1	8	x	3	-3	x	-6	x	x
Cc1ccc2nc(-c3ccc(NS(=O)(=O)c4ccc(F)cc4)cc3)sc2c1	48*	-1	3	4	0	7	60*	24*
Cc1cc(NS(=O)(=O)c2ccc(NC(=O)c3cc(-c4ccccc4Cl)nc4ccccc34)cc2)no1	75*	-5	-5	6	2	-3	72*	39*
Cc1ccccc1C(=O)N[C@@H](Cc1cccnc1)C(=O)N1CCC[C@H]1C(=O)NCCc1ccccc1Cl	-1	x	4	-2	x	-1	x	x
CCOC(=O)[C@@]12CCC3=C1N(CCC3)C(=O)[C@H](CC(=O)N1CCSCC1)C2	2	x	3	0	x	0	x	x
COC(=O)[C@]12C[C@H](CC(=O)N3CCN(C(=O)C4CC4)CC3)C(=O)N(Cc3cccc4ccccc34)C1=C[C@H](C1CCCC1)O[C@@H]2C	9	x	-5	-3	x	0	x	x
Cc1cc(F)ccc1NC(=O)C1CCN(C(=O)Nc2ccccc2)CC1	x	5	x	x	-5	x	x	x
C/C(=N\N=C(/N)SC1CC(=O)N(c2ccc(Cl)cc2)C1=O)c1cccs1 (stereo unspecified)	43*	12	-2	-2	1	0	63*	24*
SMILES	rCAG binder	ATG4B inhibitor	MBD2 inh	LEDGF integ inh	CSN inh	UHRF1 binding	rCAG bind conf	dCAG dye counter	others
COc1ccc(OC)c(S(=O)(=O)N2CCC(C(=O)NCC3COCCO3)CC2)c1 (stereo unspecified)	0	x	1	0	x	0	x	x
Cc1cccc(NC(=S)NNc2cccc(Cl)c2)c1	9	-11	1	2	3	2	x	x
O=C(O)c1ccccc1-c1ccccc1C(=O)Nc1ccc2c(c1)oc(=O)c1ccccc12	66*	x	0	3	1	-1	65*	24*
COC(=O)[C@]12C[C@H](CC(=O)N3CCSCC3)C(=O)N(CCc3ccc(OC)c(OC)c3)C1=C[C@H](C(C)C)O[C@@H]2C1CC1	2	x	-5	1	x	1	x	x
CC1(C(=O)NS(=O)(=O)c2ccccc2Cl)CCN1C(=O)C1(c2ccccc2)CC1 (stereo unspecified)	12	x	3	-2	-5	-3	x	x
COc1cc(/C=C2\S/C(=N/S(=O)(=O)c3ccc(C)cc3)NC2=O)c([N+](=O)[O-])cc1OC	86*	0	-11	2	-5	-3	84*	51*
CCN(CC)c1ccc(C=NNC(=O)Cc2cc(=O)[nH][nH]2)c(O)c1	27	x	-4	1	x	-6	x	x
O=C(N/N=C/c1cc([N+](=O)[O-])cc([N+](=O)[O-])c1O)/C(=C\c1cccs1)NC(=O)c1ccccc1	68*	-6	0	-5	-4	-7	84*	53*
